Data set [1] is described as follows: Cytotoxicity against human K562/A02 cells at 5 uM after 48 hrs by MTT assay. The conditions noted are these: k562/a02, 48 h. Type of data set: cell-based. In a few lines: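 Adriamycin-selected K562/A02 cells given test compound alone at 5 µM for 48 h; cytotoxicity scored by MTT as intrinsic growth inhibition.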
On the technique in general: Formazan colour is commonly taken as a measure of viable cells.

Data set [2] is described as follows: Resistance factor, ratio of adriamycin IC50 for human K562/A02 cells over-expressing Pgp to adriamycin IC50 for human K562/A02 cells over-expressing Pgp in presence of 5 uM compound. Type of data set: functional. An outline of the steps: (§1)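 MTT on K562/A02 cells exposed to a series of adriamycin concentrations, with or without modulator at 5 µM; 0.1% DMSO as solvent control. Reversal fold = adriamycin IC50 without modulator / IC50 with modulator.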

Data set [3] can be described thus: Reversal of P-gp-mediated multidrug resistance in human K562/A02 cells assessed as reduction of adriamycin IC50 at 5 uM after 48 hrs by MTT assay. It is filed as cell-based. The conditions noted are these: K562/A02, 48 h. An outline of the steps: as §1
Data set [4] can be described thus: Reversal of P-gp-mediated multidrug resistance in human K562/A02 cells assessed as reduction of adriamycin IC50 at 5 uM incubated for 24 hrs followed by adriamycin treatment post compound washout measured after 48 hrs by MTT assay. It is filed as cell-based. An outline of the steps: (§2)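 K562/A02 cells incubated 24 h with 5 µM modulator, verapamil or vehicle, then washed with growth medium. […] Reversal fold = IC50 without modulator / IC50 with modulator. Two to three experiments, mean ± SEM.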

A short description of data set [5]: Resistance factor, ratio of adriamycin IC50 for human K562/A02 cells over-expressing Pgp to adriamycin IC50 for human K562/A02 cells over-expressing Pgp in presence of 5 uM compound incubated for 24 hrs followed by adriamycin treatment post compound washout. Type of data set: functional. An outline of the steps: as §2
Data set [6] in a line: Resistance factor, ratio of adriamycin IC50 for human K562/A02 cells over-expressing Pgp to adriamycin IC50 for human K562/A02 cells over-expressing Pgp in presence of 2.5 uM compound. Type of data set: functional. An outline of the steps:
(§3)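 K562/A02 (P-gp-overexpressing) cells given graded adriamycin plus modulator at 2.5, 1.25, 0.625, 0.31, 0.156, 0.078 or 0.04 µM; verapamil 2.5 µM as positive control; adriamycin IC50 by MTT. Reversal fold = IC50 without modulator / IC50 with modulator. Two to three experiments, mean ± SEM.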

A short description of data set [7]: Reversal of P-gp-mediated multidrug resistance in human K562/A02 cells assessed as reduction of adriamycin IC50 at 5 uM incubated for 24 hrs followed by adriamycin treatment 6 hrs post compound washout measured after 48 hrs by MTT assay. Type of data set: cell-based. An outline of the steps:
as §2

Data set [8] in a line: Reversal of P-gp-mediated multidrug resistance in human K562/A02 cells assessed as reduction of adriamycin IC50 at 5 uM incubated for 24 hrs prior to adriamycin treatment measured after 48 hrs by MTT assay. Type of data set: cell-based. An outline of the steps:
as §2

Data set [9] is described as follows: Reversal of P-gp-mediated multidrug resistance in human K562/A02 cells assessed as reduction of adriamycin IC50 at 2.5 uM after 48 hrs by MTT assay. Type of data set: cell-based. The conditions noted are these: K562/A02, 48 h. An outline of the steps: as §3
A short description of data set [10]: Resistance factor, ratio of adriamycin IC50 for human K562/A02 cells over-expressing Pgp to adriamycin IC50 for human K562/A02 cells over-expressing Pgp in presence of 5 uM compound incubated for 24 hrs prior to adriamycin treatment. It is filed as functional. An outline of the steps:
as §2

Data set [11] in a line: Reversal of P-gp-mediated multidrug resistance in human K562/A02 cells assessed as reduction of adriamycin IC50 at 5 uM incubated for 24 hrs followed by adriamycin treatment 12 hrs post compound washout measured after 48 hrs by MTT assay. Type of data set: cell-based. In a few lines:
as §2

Data set [12] can be described thus: Cytotoxicity against human K562/A02 cells after 48 hrs by MTT assay. Type of data set: functional, cell-based. The conditions noted are these: K562/A02, 48 h.

Molecules are shown by their SMILES. Counter-ions that a name gives are not always drawn. Where only a bound is given, the exact number is not on record here.

The IC50 is the concentration needed to halve the response being measured.

As for `COc1ccc(C(=O)Nc2ccccc2OCc2cn(CCN3CCc4cc(OC)c(OC)cc4C3)nn2)cc1`, in data set [1], the Activity is under 10%. Also, in data set [2], the “Ratio IC50” value came to 8.7. In addition, the IC50 in data set [3] was determined as 6.25 µM.
`COc1cc2c(cc1OC)CN(CCn1cc(COc3ccccc3NC(=O)c3ccc(Cl)cc3)nn1)CC2`: the Activity in [1] was under 10%. In [2], the “Ratio IC50” value was determined as 10.4. In addition, the concentration for half-maximal inhibition (IC50) in data set [3] came out at 5.21 µM.
Taken in the same sequence, the figures for `COc1cc2c(cc1OC)CN(CCn1cc(COc3ccccc3NC(=O)c3ccc4ccccc4n3)nn1)CC2` were under 10%, 10.4 and 5.21 µM.
In [1], `COc1ccc(C(=O)Nc2ccccc2OCc2cn(CCN3CCc4cc(OC)c(OC)cc4C3)nn2)cc1OC` showed an Activity of under 10%. Moreover, in data set [2], the “Ratio IC50” value is 8.4. In addition, the half-inhibitory concentration (IC50) in data set [3] amounted to 6.45 µM.
With `COc1ccc(CCN(C)CCCC(C#N)(c2ccc(OC)c(OC)c2)C(C)C)cc1OC` (stereo not given) [VERAPAMIL], the IC50 was 40.8 µM in data set [4]; over 80 µM in data set [7]; 9.6 µM in data set [8]; 15.9 µM in data set [9]; over 80 µM in data set [11]; 6.8 µM in [3]. Also, the “Ratio IC50” value was 1.9 in data set [5], 3.4 in [6], 8.4 in data set [10] and 8.7 in data set [2].
With `COc1cc2c(cc1OC)CN(CCn1cc(COc3ccccc3NC(=O)c3ccccc3OC)nn1)CC2`, in [1], the Activity is given as under 10%. Also, the “Ratio IC50” value in data set [2] is on record as 8.1. The half-maximal inhibitory concentration (IC50) in data set [3] was determined as 6.75 µM.
The matching figures for `COc1cc2c(cc1OC)CN(CCn1cc(COc3ccccc3NC(=O)c3ccc(N(C)C)cc3)nn1)CC2`: under 10%, 5.8 and 9.32 µM.
Consider `COc1cc2c(cc1OC)CN(CCn1cc(COc3ccccc3NC(=O)c3cccc([N+](=O)[O-])c3)nn1)CC2`, for which, in [1], the Activity was under 10%. Besides, in data set [2], the “Ratio IC50” value amounted to 3.6. For the same molecule, in data set [3], the IC50 came to 15.1 µM.
In the case of `COc1cc2c(cc1OC)CN(CCn1cc(COc3ccccc3NC(=O)c3ccc(C#N)cc3)nn1)CC2`, the Activity in [1] is given as under 10%. Further, the “Ratio IC50” value in data set [2] is given as 3.6. Further, the IC50 in data set [3] worked out at 14.4 µM.
Molecule `COc1cccc(C(=O)Nc2ccccc2OCc2cn(CCN3CCc4cc(OC)c(OC)cc4C3)nn2)c1` registered an Activity in data set [1] of under 10%. In [2], the “Ratio IC50” value was 5.6. Besides, in [3], the 50% inhibitory concentration (IC50) stood at 9.71 µM.
In the case of `COc1cc2c(cc1OC)CN(CCn1cc(COc3ccccc3NC(=O)c3cccnc3)nn1)CC2`, the Activity in data set [1] is recorded as under 10%. In addition, in data set [2], the “Ratio IC50” value turned out to be 2.9. Moreover, the half-maximal inhibitory concentration (IC50) in data set [3] amounted to 18.9 µM.
Turning to `COc1cc2c(cc1OC)CN(CCn1cc(COc3ccccc3NC(=O)c3ccccc3[N+](=O)[O-])nn1)CC2`, the Activity in data set [1] is on record as under 10%. In [2], the “Ratio IC50” value came out at 3.5. Moreover, the concentration for half-maximal inhibition (IC50) in data set [3] came out at 15.6 µM.
For `COc1cc(OC)cc(C(=O)Nc2ccccc2OCc2cn(CCN3CCc4cc(OC)c(OC)cc4C3)nn2)c1`, in data set [1], the Activity is listed as under 10%. Further, the “Ratio IC50” value in [2] came to 3.9. Also, the IC50 in data set [3] was 13.8 µM.
In the case of `COc1cc2c(cc1OC)CN(CCn1cc(COc3ccccc3NC(=O)c3ccccc3)nn1)CC2`, the Activity in [1] is given as under 10%. The “Ratio IC50” value in data set [2] amounted to 5. In data set [3], the half-inhibitory concentration (IC50) was found to be 10.8 µM.
With `COc1cc2c(cc1OC)CN(CCn1cc(COc3ccccc3NC(=O)c3cccc(Cl)c3)nn1)CC2`, in [1], the Activity is given as under 10%. Further, the “Ratio IC50” value in data set [2] is 4.9. Moreover, the half-inhibitory concentration (IC50) in [3] amounted to 11 µM.
Taken in the same sequence, the figures for `COc1cc2c(cc1OC)CN(CCn1cc(COc3ccccc3NC(=O)c3cccc(C)c3)nn1)CC2` were under 10%, 7.6 and 7.16 µM.
The matching figures for `COc1cc2c(cc1OC)CN(CCn1cc(COc3ccccc3NC(=O)c3cnc4ccccc4c3)nn1)CC2`: under 10%, 6.1 and 8.89 µM.
As for `COc1cc2c(cc1OC)CN(CCn1cc(COc3ccccc3NC(=O)c3ccc(C)cc3)nn1)CC2`, the Activity in [1] was under 10%. Further, the “Ratio IC50” value in [2] was determined as 7.5. In data set [3], the 50% inhibitory concentration (IC50) is 7.25 µM.
Take `COc1cccc2c1C(=O)c1c(O)c3c(c(O)c1C2=O)C[C@@](O)(C(=O)CO)C[C@@H]3O[C@H]1C[C@H](N)[C@H](O)[C@H](C)O1` [DOXORUBICIN HYDROCHLORIDE]: in data set [12], the IC50 was 54.2 µM.
In turn, `COc1cc2c(cc1OC)CN(CCn1cc(COc3ccccc3NC(=O)c3cc(OC)c(OC)c(OC)c3)nn1)CC2` showed an Activity in data set [1] of under 10%. Also, the “Ratio IC50” value in data set [2] was 16.8. The IC50 in [3] turned out to be 3.23 µM.

For the origin of these results see ChEMBL document CHEMBL3352496, “Design, synthesis and evaluation of novel triazole core based P-glycoprotein-mediated multidrug resistance reversal agents” (Bioorg Med Chem, 2014).
